Source: ChEMBL document CHEMBL3272191, “Aporphines. 14 Dopaminergic and antinociceptive activity of aporphine derivatives. Synthesis of 10-hydroxyaporphines and 10-hydroxy-N-n-propylnoraporphine” (1976)
Calls of active or inactive are those of the source.

Assays:
Mus musculus [1] = assay: Antinociceptive activity in albino CD-1 mouse at 0.1 to 10 mg/kg, ip after 60 mins by tail-flick method; type: functional, organism-based
Summary of the method: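 Male albino CD-1 mice (18–24 g) were used in groups of ten. Compounds were suspended in 0.5% methylcellulose and given ip. Light was focused on the ventral tail and set for a 2–4 s baseline flick; mice outside that range were excluded. The control was the mean of two readings 30 min apart. Latencies were read every 30 min for 2 h, with a 10 s cutoff. Read-out was %MPE = [(Tr − Tc)/(10 − Tc)] × 100, taken at time of peak effect.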

Mus musculus [2] = assay: Antinociceptive activity in naloxone hydrochloride-pretreated albino CD-1 mouse at 0.1 to 10 mg/kg, ip after 60 mins by tail-flick method; type: functional, organism-based
Rattus norvegicus [3] = assay: Central dopaminergic activity in 6-OH-DA-lesioned specific pathogen-free Sprague-Dawley rat assessed as induction of rotational behavior measured as total time at 0.1 mg/kg, ip; type: functional; details: route intraperitoneal
Summary of the method: (§1)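 Drugs were given ip, mostly to one group of four rats, with an extra group of four in some runs. Doses were 3 days or more apart over several months. Read-outs were total turning time (min), peak activity, overall mean activity and total activity, given as means ± SEM.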

Rattus norvegicus [4] = assay: Central dopaminergic activity in 6-OH-DA-lesioned ip dosed specific pathogen-free Sprague-Dawley rat assessed as induction of rotational behavior; type: functional, organism-based; summary of the method: as §1
Rattus norvegicus [5] = assay: Central dopaminergic activity in 6-OH-DA-lesioned specific pathogen-free Sprague-Dawley rat assessed as induction of rotational behavior measured as total time at 0.25 mg/kg, ip; type: functional; details: route intraperitoneal; summary of the method: as §1
Rattus norvegicus [6] = assay: Central dopaminergic activity in 6-OH-DA-lesioned specific pathogen-free Sprague-Dawley rat assessed as induction of rotational behavior measured as total time at 1 mg/kg, ip; type: functional; details: route intraperitoneal; summary of the method: as §1
Rattus norvegicus [7] = assay: Central dopaminergic activity in 6-OH-DA-lesioned specific pathogen-free Sprague-Dawley rat assessed as induction of rotational behavior measured as total time at 0.01 mg/kg, ip; type: functional; details: route intraperitoneal; summary of the method: as §1
Rattus norvegicus [8] = assay: Central dopaminergic activity in 6-OH-DA-lesioned specific pathogen-free Sprague-Dawley rat assessed as induction of rotational behavior measured as total time at 0.05 mg/kg, ip; type: functional; details: route intraperitoneal; summary of the method: as §1
Rattus norvegicus [9] = assay: Central dopaminergic activity in 6-OH-DA-lesioned specific pathogen-free Sprague-Dawley rat assessed as induction of rotational behavior measured as total time at 2.5 mg/kg, ip; type: functional; details: route intraperitoneal; summary of the method: as §1
Rattus norvegicus [10] = assay: Central dopaminergic activity in 6-OH-DA-lesioned specific pathogen-free Sprague-Dawley rat assessed as induction of rotational behavior measured as total time at 0.5 mg/kg, ip; type: functional; details: route intraperitoneal; summary of the method: as §1
Mus musculus [11] = assay: Antinociceptive activity in albino CD-1 mouse at 0.1 to 10 mg/kg, ip after 10 mins by tail-flick method; type: functional, organism-based
Rattus norvegicus [12] = assay: Central dopaminergic activity in 6-OH-DA-lesioned specific pathogen-free Sprague-Dawley rat assessed as induction of rotational behavior measured as total time at 0.025 mg/kg, ip; type: functional; details: route intraperitoneal; summary of the method: as §1
Rattus norvegicus [13] = assay: Central dopaminergic activity in 6-OH-DA-lesioned specific pathogen-free Sprague-Dawley rat assessed as induction of rotational behavior measured as total time at 0.005 mg/kg, ip; type: functional; details: route intraperitoneal; summary of the method: as §1
Mus musculus [14] = assay: Antinociceptive activity in naloxone hydrochloride-pretreated albino CD-1 mouse at 0.1 to 10 mg/kg, ip after 10 mins by tail-flick method; type: functional, organism-based
Rattus norvegicus [15] = assay: Central dopaminergic activity in 6-OH-DA-lesioned specific pathogen-free Sprague-Dawley rat assessed as induction of rotational behavior measured as total time at 5 mg/kg, ip; type: functional; details: route intraperitoneal; summary of the method: as §1
Rattus norvegicus [16] = assay: Central dopaminergic activity in 6-OH-DA-lesioned specific pathogen-free Sprague-Dawley rat assessed as induction of rotational behavior measured as total time at 2 mg/kg, ip; type: functional; details: route intraperitoneal; summary of the method: as §1
Mus musculus [17] = assay: Antinociceptive activity in albino CD-1 mouse at 1 to 10 mg/kg, ip up to 2 hrs by tail-flick method; type: functional, organism-based
Summary of the method: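 Male albino CD-1 mice (18–24 g), ten per group, dosed ip as suspension in 0.5% methylcellulose. Radiant light on ventral tail, adjusted for baseline 2–4 sec; animals outside excluded. Two control latencies 30 min apart averaged; post-dose latencies every 30 min over 2 hr, 10-sec cutoff. %MPE = [(Tr − Tc)/(10 − Tc)] × 100, read at peak-effect time.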

Rattus norvegicus [18] = assay: Central dopaminergic activity in 6-OH-DA-lesioned specific pathogen-free Sprague-Dawley rat assessed as induction of rotational behavior measured as total time at 15 mg/kg, ip; type: functional; details: route intraperitoneal
Summary of the method: (§2)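 Rotational behavior in unilaterally 6-OHDA-lesioned rats, ascending DA pathway. Drug given ip, mostly to one group of four rats, plus a second group of four for some doses. Injections at least 3 days apart over several months. Reported as mean total turning time (min), peak, overall and total activity, means ± SEM.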

Rattus norvegicus [19] = assay: Central dopaminergic activity in 6-OH-DA-lesioned specific pathogen-free Sprague-Dawley rat assessed as induction of rotational behavior measured as total time at 25 mg/kg, ip; type: functional; details: route intraperitoneal; summary of the method: as §2

Compound | Activity (Mus musculus [1]) | Activity (Mus musculus [2]) | Activity (Rattus norvegicus [4]) | Time (Rattus norvegicus [6]) [min] | Time (Rattus norvegicus [7]) [min] | Time (Rattus norvegicus [8]) [min] | other results
CN1CC[C@]23c4c5ccc(O)c4O[C@H]2[C@@H](O)C=C[C@H]3[C@H]1C5 | Active | inactive | – | – | – | – | –
CCCN1CCc2cccc3c2C1Cc1cccc(O)c1-3 (racemic) | – | – | Active | 725 | 0 | 195 | Time (Rattus norvegicus [3]): 200 min; Time (Rattus norvegicus [5]): 580 min
CCCN1CCc2cccc3c2C1Cc1ccc(O)cc1-3 (racemic) | Active | Active | Active | 177 | – | – | Time (Rattus norvegicus [9]): 174 min; Time (Rattus norvegicus [5]): 0 min; Time (Rattus norvegicus [10]): 105 min
CCCN1CCc2cccc3c2[C@H]1Cc1ccc(O)c(O)c1-3 (racemic) [R-N-PROPYLNORAPOMORPHINE] | – | – | Active | – | 200 | 305 | Activity (Mus musculus [11]): Active; Time (Rattus norvegicus [3]): 360 min; Time (Rattus norvegicus [12]): 185 min; Time (Rattus norvegicus [13]): 205 min; Activity (Mus musculus [14]): Active
COc1ccc2c(c1O)-c1cccc3c1[C@@H](C2)N(C)CC3 [APOCIDEINE] | – | – | – | 40 | – | – | Time (Rattus norvegicus [15]): 200 min
CN1CCc2cccc3c2[C@H]1Cc1ccc(O)c(O)c1-3 [APOMORPHINE] | inactive | Active | Active | 153 | 33 | 63 | Time (Rattus norvegicus [16]): 238 min; Time (Rattus norvegicus [12]): 55 min; Time (Rattus norvegicus [10]): 144 min
N[C@@H](Cc1ccc(O)c(O)c1)C(=O)O [LEVODOPA] | – | – | – | – | – | – | Activity (Mus musculus [17]): inactive; Time (Rattus norvegicus [18]): 90 min; Time (Rattus norvegicus [15]): 35 min; Time (Rattus norvegicus [19]): 127 min
